ChEMBL document CHEMBL1124337, “Structure-activity relationships in prazosin-related compounds. Effect of replacing a piperazine ring with an alkanediamine moiety on alpha 1-adrenoreceptor blocking activity” (J Med Chem, 1989)
Each block holds one compound with its values, some of them ahead of it.

Key:
[1] = molecular target: T1, Adrenergic receptor alpha-2 (Rattus norvegicus, UniProt P22086+P19328+P22909); assay: Antagonist activity for Alpha-2 adrenergic receptor against clonidine in rat vas deferences; format: functional
T1 sequence (P22086 whole entry): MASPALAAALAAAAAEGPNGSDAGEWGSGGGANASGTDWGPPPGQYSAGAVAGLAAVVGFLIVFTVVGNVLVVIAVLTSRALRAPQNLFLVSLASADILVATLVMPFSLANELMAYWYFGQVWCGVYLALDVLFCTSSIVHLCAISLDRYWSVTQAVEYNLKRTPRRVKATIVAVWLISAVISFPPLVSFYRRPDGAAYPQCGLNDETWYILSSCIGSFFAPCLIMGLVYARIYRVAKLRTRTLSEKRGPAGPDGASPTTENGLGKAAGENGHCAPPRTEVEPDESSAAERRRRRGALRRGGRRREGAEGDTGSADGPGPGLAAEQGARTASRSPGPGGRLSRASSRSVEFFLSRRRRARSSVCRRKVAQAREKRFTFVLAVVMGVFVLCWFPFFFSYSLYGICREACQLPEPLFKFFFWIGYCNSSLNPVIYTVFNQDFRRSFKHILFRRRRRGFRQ
T1 sequence (P19328 whole entry): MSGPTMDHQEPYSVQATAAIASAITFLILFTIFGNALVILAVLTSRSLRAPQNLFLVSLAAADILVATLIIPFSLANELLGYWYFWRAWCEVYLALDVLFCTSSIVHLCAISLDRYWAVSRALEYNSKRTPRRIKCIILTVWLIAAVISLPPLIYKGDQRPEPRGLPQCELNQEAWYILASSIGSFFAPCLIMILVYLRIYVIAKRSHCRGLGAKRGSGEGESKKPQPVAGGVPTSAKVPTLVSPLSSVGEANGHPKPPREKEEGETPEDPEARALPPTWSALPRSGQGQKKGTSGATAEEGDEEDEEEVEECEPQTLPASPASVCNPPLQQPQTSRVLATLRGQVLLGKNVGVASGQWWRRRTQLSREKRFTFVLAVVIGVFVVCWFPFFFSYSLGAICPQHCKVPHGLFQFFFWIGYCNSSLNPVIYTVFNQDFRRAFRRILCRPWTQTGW
T1 sequence (P22909 whole entry): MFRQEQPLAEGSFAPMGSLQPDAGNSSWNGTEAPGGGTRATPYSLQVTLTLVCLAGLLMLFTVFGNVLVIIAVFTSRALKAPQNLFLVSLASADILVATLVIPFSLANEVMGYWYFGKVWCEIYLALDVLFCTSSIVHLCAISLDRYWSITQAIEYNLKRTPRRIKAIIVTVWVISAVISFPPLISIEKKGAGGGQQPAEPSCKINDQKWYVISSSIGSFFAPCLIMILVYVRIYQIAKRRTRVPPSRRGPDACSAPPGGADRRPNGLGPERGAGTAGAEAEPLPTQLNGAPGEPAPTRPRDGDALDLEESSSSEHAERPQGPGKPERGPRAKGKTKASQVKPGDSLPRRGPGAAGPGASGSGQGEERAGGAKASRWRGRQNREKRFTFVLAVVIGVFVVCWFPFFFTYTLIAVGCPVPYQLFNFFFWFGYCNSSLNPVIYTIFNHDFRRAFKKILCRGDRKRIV

[2] = molecular target: T2, Adrenergic receptor alpha-1 (Rattus norvegicus, UniProt P15823+P23944+P43140); assay: Antagonist activity for Alpha-1 adrenergic receptor against norepinephrine in rat vas deferences; format: functional
T2 sequence (P15823 whole entry): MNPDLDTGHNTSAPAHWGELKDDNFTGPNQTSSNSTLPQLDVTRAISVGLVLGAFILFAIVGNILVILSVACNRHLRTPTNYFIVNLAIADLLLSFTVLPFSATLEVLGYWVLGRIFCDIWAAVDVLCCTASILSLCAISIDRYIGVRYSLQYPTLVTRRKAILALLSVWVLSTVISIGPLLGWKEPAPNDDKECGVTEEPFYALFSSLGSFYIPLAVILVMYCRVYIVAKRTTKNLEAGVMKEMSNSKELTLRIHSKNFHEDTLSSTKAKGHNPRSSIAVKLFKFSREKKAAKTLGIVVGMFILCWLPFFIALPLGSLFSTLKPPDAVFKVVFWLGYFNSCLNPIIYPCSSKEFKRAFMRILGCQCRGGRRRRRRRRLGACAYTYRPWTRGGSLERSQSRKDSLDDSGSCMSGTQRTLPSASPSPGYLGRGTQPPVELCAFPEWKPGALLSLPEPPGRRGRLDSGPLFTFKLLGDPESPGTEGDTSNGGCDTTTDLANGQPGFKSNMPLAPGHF
T2 sequence (P23944 whole entry): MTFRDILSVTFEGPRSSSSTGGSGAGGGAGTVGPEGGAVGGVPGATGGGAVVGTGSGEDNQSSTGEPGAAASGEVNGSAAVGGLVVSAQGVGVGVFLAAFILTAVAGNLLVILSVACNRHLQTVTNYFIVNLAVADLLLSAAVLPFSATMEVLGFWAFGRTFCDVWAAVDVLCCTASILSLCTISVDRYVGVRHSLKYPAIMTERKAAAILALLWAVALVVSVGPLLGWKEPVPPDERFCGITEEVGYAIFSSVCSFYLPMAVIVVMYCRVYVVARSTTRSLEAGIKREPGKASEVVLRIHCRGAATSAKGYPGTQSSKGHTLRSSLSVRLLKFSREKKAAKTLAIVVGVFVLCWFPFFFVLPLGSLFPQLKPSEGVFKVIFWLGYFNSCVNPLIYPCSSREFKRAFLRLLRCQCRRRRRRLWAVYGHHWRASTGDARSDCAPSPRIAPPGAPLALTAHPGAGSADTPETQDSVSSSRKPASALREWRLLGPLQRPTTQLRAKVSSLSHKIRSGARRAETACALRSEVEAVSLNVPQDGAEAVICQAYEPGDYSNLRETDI
T2 sequence (P43140 whole entry): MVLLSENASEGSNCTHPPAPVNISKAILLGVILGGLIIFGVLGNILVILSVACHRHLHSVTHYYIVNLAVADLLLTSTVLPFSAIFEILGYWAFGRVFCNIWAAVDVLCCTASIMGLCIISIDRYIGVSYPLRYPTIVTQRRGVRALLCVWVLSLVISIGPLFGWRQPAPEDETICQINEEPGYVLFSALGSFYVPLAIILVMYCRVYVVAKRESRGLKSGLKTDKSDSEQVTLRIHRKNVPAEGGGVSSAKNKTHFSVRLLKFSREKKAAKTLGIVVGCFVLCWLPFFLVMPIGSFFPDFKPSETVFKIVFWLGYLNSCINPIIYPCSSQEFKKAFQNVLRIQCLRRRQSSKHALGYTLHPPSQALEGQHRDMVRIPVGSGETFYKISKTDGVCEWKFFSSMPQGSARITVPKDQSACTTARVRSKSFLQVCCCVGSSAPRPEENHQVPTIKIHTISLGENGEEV

Rattus norvegicus = organism: Rattus norvegicus; assay: Compound was tested for its effect in reducing the mean blood pressure after 2 min in male wistar rats; format: functional
Procedure, shortened: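 Male Wistar rats (400–490 g) under equithesin (3 mL/kg, then 0.8 mL/kg ip, with supplements every 90–120 min). Dosing was a single pulse iv injection into the jugular vein of 100 μg/kg in 30 μL, flushed with 100 μL saline, after a vehicle-only control. Carotid mean arterial pressure was followed over time as % decrease, given as mean ± SE, with paired t test.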

[3] = molecular target: T2, Adrenergic receptor alpha-1; assay: Compound evaluated for antagonist activity to alpha-1 adrenergic receptor in a competitive assay against norepinephrine in rat vas deferences; format: functional
Procedure, shortened: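 Epididymal portion (14 mm) of male albino rat (175–200 g) vas deferens in Krebs with propranolol 1 μM and cocaine 10 μM, tension 0.4 g, equilibrated ≥1 h. Cumulative norepinephrine contraction curves: the first was discarded and the second was the control. A third curve followed 30 min antagonist incubation. Responses were taken as % of control maximum, corrected by untreated time-controls. Dose ratios at EC50 (three concentrations ×5) gave Schild pA2 with slope constrained to −1.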

[4] = molecular target: T1, Adrenergic receptor alpha-2; assay: Compound evaluated for antagonist activity to alpha-2 adrenergic receptor in a competitive assay against clonidine in rat vas deferences; format: functional
Procedure, shortened: (§1)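 Male albino rat (175–200 g) vas deferens in 20 mL Krebs baths containing propranolol 1 μM and cocaine 10 μM, loading tension 0.5–0.8 g. Field stimulation at 0.1 Hz, 3-ms pulses, fixed 10–35 V. After ≥1 h equilibration, a cumulative clonidine curve (twitch inhibition) was run, then 30 min antagonist and a second curve. Time-matched controls were run. pA2 came from Schild plots (slope constrained to −1), three antagonist concentrations ×5, or van Rossum for two concentrations.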

[5] = molecular target: Adrenergic receptor alpha-1 (Rattus norvegicus) (UniProt P15823+P23944+P43140); assay: Selectivity ratio is the antilog of the difference between pA2 at alpha-1 and alpha-2 adrenergic receptors
Procedure, shortened: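 Ratio calculated as the antilog of the difference between the pA2 values from the norepinephrine (α1, epididymal vas deferens) and clonidine (α2, field-stimulated vas deferens) Schild analyses in rat tissue.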

[6] = molecular target: T1, Adrenergic receptor alpha-2; assay: Compound evaluated for antagonist activity to Alpha-2 adrenergic receptor in a competitive assay against clonidine in rat vas deferences; format: functional; procedure, shortened: as §1

pA2 [1]: 6.84
pA2 [2]: 8.93
Structure (SMILES): COc1cc2nc(N(C)CCCCCCN(C)C(=O)c3ccco3)nc(N)c2cc1OC
Reduction (Rattus norvegicus): 57.5%

pA2 [1]: 6.31
pA2 [2]: 8.1
Structure (SMILES): COc1cc2nc(N(C)CCCCCCCCN(C)C(=O)c3ccco3)nc(N)c2cc1OC

pA2 [1]: 6.68
pA2 [2]: 8.83
Structure (SMILES): COc1cc2nc(N(C)CCCCCN(C)C(=O)c3ccco3)nc(N)c2cc1OC

pA2 [1]: 6.45
pA2 [2]: 7.41
Structure (SMILES): COc1cc2nc(N(C)CCCN(C)C(=O)c3ccco3)nc(N)c2cc1OC

pA2 [1]: 6.55
pA2 [2]: 8.6
Structure (SMILES): COc1cc2nc(N(C)CCCCCCCN(C)C(=O)c3ccco3)nc(N)c2cc1OC

pA2 [1]: 6.5
pA2 [2]: 8.15
Structure (SMILES): COc1cc2nc(N(C)CCCCN(C)C(=O)c3ccco3)nc(N)c2cc1OC

pA2 [1]: 5.52
pA2 [2]: 6.7
Structure (SMILES): COc1cc2nc(N(C)CCN(C)C(=O)c3ccco3)nc(N)c2cc1OC

pA2 [1]: 5.76
pA2 [2]: 8.17
Structure (SMILES): COc1cc2nc(NCCCCCCN(C)C(=O)c3ccco3)nc(N)c2cc1OC

pA2 [1]: 5.98
pA2 [2]: 8.53
Structure (SMILES): COc1cc2nc(N(C)CCCCCCNC(=O)c3ccco3)nc(N)c2cc1OC

The next lines start with the compound.

Structure (SMILES): COc1cc2nc(NCCNC(=O)c3ccco3)nc(N)c2cc1OC
pA2 [1]: 5.37
pA2 [2]: 8.28

Structure (SMILES): COc1cc2nc(N3CCN(C(=O)c4ccco4)CC3)nc(N)c2cc1OC [PRAZOSIN]
Reduction (Rattus norvegicus): 38.5%

Structure (SMILES): COc1cc2nc(NCCCCCCNC(=O)c3ccco3)nc(N)c2cc1OC
pA2 [3]: 7.88
pA2 [4]: 4.51
Ratio [5]: 2340

Structure (SMILES): COc1cc2nc(NCCCCNC(=O)c3ccco3)nc(N)c2cc1OC
pA2 [3]: 8.25
pA2 [4]: 6.03
Ratio [5]: 170

Structure (SMILES): COc1cc2nc(NCCCNC(=O)c3ccco3)nc(N)c2cc1OC
pA2 [3]: 8.01
pA2 [4]: 5.99
Ratio [5]: 105

Structure (SMILES): COc1cc2nc(NCCCCCCCNC(=O)c3ccco3)nc(N)c2cc1OC
pA2 [1]: 5.04
pA2 [2]: 7.54

Structure (SMILES): COc1cc2nc(NCCCCCNC(=O)c3ccco3)nc(N)c2cc1OC
pA2 [3]: 7.72
pA2 [4]: 5.01
Ratio [5]: 513

Structure (SMILES): COc1cc2nc(NCCCCCCCCNC(=O)c3ccco3)nc(N)c2cc1OC
pA2 [1]: 4.78
pA2 [2]: 7.22

Structure (SMILES): COc1cc2nc(N(C)CCNC(=O)c3ccco3)nc(N)c2cc1OC
pA2 [6]: 5.2
pA2 [2]: 8.03
